# Sampled rows, rich in hits. Any-hit rate of the full collection: about 5.5%.
# PLAP act = activates human placental alkaline phosphatase. purified PLAP enzyme, luminescent substrate read-out; active compounds read high. P05187. activation fold at 20 µM. AID 696. 96,000 compounds, 1.2% hits; in the data active = activation fold above about 2
# Ecoli tolC = growth inhibitors of E. coli BW25113 tolC mutant; OD615; 65,000 compounds, 2.2% hits; AID 573; growth inhibition, % at 10 µM (by protocol);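 active = growth inhibition at or above a cutoff equal to the mean over every tested compound plus 3 SD, cut at about 60% in these data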;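 also: growth measured after 20 h incubation at 37 °C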
#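 Assay system: tolC-deleted E. coli BW25113. Medium: kanamycin-containing LB broth (50 µg/mL). Dosing: 10 µM final, single dose. Timing: bacterial growth with compound for 20 h at 37 °C. Detection: A615 absorbance measurement. Read-out basis: growth inhibition in percent.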
# PostGolgi ctrl = yeast control strain growth, post-Golgi counter-screen | inhibition, % at 10 µM | 98,000 compounds, 5% hits | efflux-deficient yeast background strain, growth absorbance A615, 16 h
# HePTP inh = inhibitors of human HePTP phosphatase; inhibition, % at 20 µM; P35236; AID 521; recombinant HePTP phosphatase activity, OD absorbance; 110,000 compounds, 0.64% hits; in the data active = inhibition above about 50%
# Target sequence (P35236 whole entry, looked up): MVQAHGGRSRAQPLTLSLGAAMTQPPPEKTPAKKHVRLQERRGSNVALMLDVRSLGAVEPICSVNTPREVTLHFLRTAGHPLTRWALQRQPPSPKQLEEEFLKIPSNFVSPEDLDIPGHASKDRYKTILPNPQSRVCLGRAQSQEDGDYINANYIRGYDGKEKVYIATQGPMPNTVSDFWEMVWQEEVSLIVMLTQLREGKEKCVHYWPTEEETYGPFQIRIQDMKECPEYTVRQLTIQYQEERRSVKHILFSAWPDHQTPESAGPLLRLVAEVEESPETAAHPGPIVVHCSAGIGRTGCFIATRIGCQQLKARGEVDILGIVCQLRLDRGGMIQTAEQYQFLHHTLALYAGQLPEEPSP
# E coli WT exp = E. coli BW25113 growth inhibition, expanded screen. 98,000 compounds, 0.15% hits. AID 710. growth inhibition, % at 100 µM. OD600 absorbance;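 active = growth inhibition above about 50% at one test dose, limit read from the data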;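 also: growth measured after 20 h incubation at 37 °C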
# PostGolgi yeast = growth inhibition of a yeast mutant, post-Golgi transport screen; inhibition, % at 10 µM; post-Golgi transport phenotypic cell assay; 98,000 compounds, 0.9% hits; AID 739;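 also: yeast cells grown in 1536-well plates; yeast grown about 18 h at 30C before absorbance read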
# A number is an active result; i = inactive; nt = no result shown; ! = not confirmed by another sample. Rule as the data show it, unless noted: active = inhibition above about 30%; inactive = the rest.
SMILES,PLAP act,Ecoli tolC,PostGolgi ctrl,HePTP inh,E coli WT exp,PostGolgi yeast
C=CCc1cc(OC)ccc1OCC(O)CN1CCN(c2ccc(OC)cc2)CC1 (stereo not given),i,i,45,i,i,i
C#CCSc1nc2ccccc2n1C(=O)c1sc2ccccc2c1Cl,nt,nt,nt,i,nt,nt
Cc1cc(NCCCn2ccnc2)n2ncc(-c3ccc(Cl)cc3)c2n1,i,nt,47,nt,i,i
CC(C)Sc1oc(-c2ccco2)nc1S(=O)(=O)c1ccccc1,nt,i,41,nt,i,i
Cc1ccc2nc(NC(=O)C3CCN(S(=O)(=O)c4cccnc4)CC3)sc2c1,i,nt,i,nt,i,i
O=c1[nH]c2ccc(Cl)cc2c(-c2ccccc2)c1N1CCN(c2ccccn2)CC1,i,i,82,i,i,31
COC(=O)c1[nH]c2cccc(OC)c2c1NC(=O)CN1CCOCC1,i,i,i,i,i,i
CCOC(=O)c1oc2ccc(S(=O)(=O)n3nc(-c4ccc(C)cc4)cc3N)cc2c1C,i,nt,32.3,nt,i,i
Cc1csc2nc(CCNS(=O)(=O)c3cccs3)cn12,2.9,i,i,i,i,i
COc1ccc(C2C3=C(CC(C)(C)CC3=O)Nc3ccccc3N2C(=O)CC(C)C)cc1 (stereo not given),nt,nt,nt,i,nt,nt
CC(C)OC(=O)c1nnn(-c2nonc2N)c1CSc1ccccn1,i,i,37,i,i,i
CN(CCOC(=O)c1cc(Br)ccc1Cl)C(C)(C)C,nt,nt,nt,i,nt,nt
OC(CSc1ccccc1Cl)CN1CCN(c2ccccc2F)CC1 (stereo not given),i,nt,i,nt,i,i
Clc1ccc(CON/C=N/c2ncnc3sccc23)cc1,i,nt,i,nt,i,i
COc1ccc(-c2nc3ccccc3n2Cc2ccccc2)cc1,i,nt,55,nt,i,i
CC(C)N(C(=O)C1CCCCC1C(=O)O)C(C)C (stereo not given),nt,nt,nt,i,nt,nt
Cc1ccc(OCc2nc(-c3ccccn3)n[nH]2)cc1,2.6,nt,i,nt,i,i
CCC(Oc1ccccc1)C(=O)Nc1nnc(C)s1 (stereo not given),i,i,31,i,i,i
O=C1OC(OC2CCCCC2)(c2ccccc2)c2ccccc21 (stereo not given),i,nt,39,i,i,i
CCOc1ccc(N2C(=O)CC(NCC(=O)OC)C2=O)cc1 (stereo not given),nt,nt,nt,i,nt,nt
NC(=O)c1ccc(C(F)(F)F)n(Cc2cccc(Cl)c2)c1=O,i,nt,60.7,nt,i,i
Cc1n[nH]c(C)c1C(=O)CC1(O)C(=O)N(Cc2ccccc2)c2ccc(Br)cc21 (stereo not given),i,nt,30,nt,i,i
COCc1[nH][nH]c(=O)c1C=Nc1ccccc1,2,nt,i,nt,i,i
COc1cc(/C=C2/C(=O)NN(c3ccc(C)cc3)C2=O)c([N+](=O)[O-])cc1OC,nt,nt,nt,i,nt,nt
Cn1c(C(C#N)C(=O)c2sc3ccccc3c2Cl)nc2ccccc21 (stereo not given),i,i,78.8,i,i,i
SMILES,PLAP act,Ecoli tolC,PostGolgi ctrl,HePTP inh,E coli WT exp,PostGolgi yeast
NC(=O)c1ccccc1N=Cc1cccc2ccccc12,nt,nt,nt,i,nt,nt
COc1ccc(C)cc1NC(=O)CSc1nnc(-c2ccccn2)n1Cc1ccco1,i,i,i,i,i,i
Cc1ccc(-n2c(C)cc(C(=O)CSc3nncs3)c2C)cc1,i,i,48,i,i,i
CSCCC(NC(=O)c1ccccc1)C(=O)NCc1ccco1 (stereo not given),i,i,38,i,i,i
Cc1cccc(-c2cc(C(=O)N3CCN(c4cccc(C)c4C)CC3)c3ccccc3n2)c1,nt,nt,nt,i,nt,nt
Cc1ccc(S(=O)(=O)N2CCN(C(=O)c3ccccc3)C2C(C)C)cc1 (stereo not given),i,i,31,i,i,i
Cc1ccc(Nc2nc(N)nc(CN3CCN(c4ccccc4)CC3)n2)cc1Cl,i,77,30,i,i,i
CCN1CCN(C(=O)CN(C)S(=O)(=O)c2ccc(OC)c(C)c2)CC1,i,nt,i,nt,i,i
Brc1ccccc1OCCCCCCN1CCOCC1,nt,nt,nt,i,nt,nt
COc1cc2[nH]c(=S)n(CCN3CCOCC3)c(=O)c2cc1OC,i,i,i,i,i,i
COc1cccc(NS(=O)(=O)c2cc(C)ccc2OC)c1,i,i,i,i,i,i
Clc1ccc(Cn2c(-c3cccnc3Cl)nc3ccccc32)c(Cl)c1,i,nt,38,nt,i,i
Cc1cc(=O)[nH]c(-n2nc(C)cc2C)n1,i,75,i,i,57,i
O=[N+]([O-])c1ccc2c(c1)S(=O)(=O)N=C2N1CCCCC1,nt,nt,nt,i,nt,nt
NC(=O)C1CCN(S(=O)(=O)c2ccc([N+](=O)[O-])cc2)CC1,nt,nt,nt,i,nt,nt
CCOc1ccc(-n2nc3ccc(NC(=O)/C=C/c4ccco4)cc3n2)cc1,nt,nt,nt,i,nt,nt
Cc1ccc(C)n1Cc1ccc(C(=O)O)cc1,i,i,i,104.0!,i,i
N#Cc1c(N)nc(SCc2ccccc2)c(C#N)c1-c1cccs1,nt,nt,nt,i,nt,nt
CC(=O)Nc1cc(C(C)C)c(O)c(C(C)C)c1,i,nt,i,nt,i,i
O=C(N/N=C/c1cc(Br)cc(Br)c1O)C(Oc1ccccc1)Oc1ccccc1,nt,nt,nt,i,nt,nt
CC(=O)Nc1cccc(-c2nc3ccc(NC(C)=O)cc3[nH]2)c1,i,i,i,i,i,i
COc1ccc2c(C)cc(SCc3c(C)noc3C)nc2c1,i,nt,32,nt,i,i
CCn1c(O)c(/C=N/n2cnnc2)sc1=S,i,i,30,i,i,i
O=C(CN1CCCCC1)Nc1nnc(-c2ccc([N+](=O)[O-])cc2)s1,i,nt,i,nt,i,i
OC(CNc1ccc(Br)cc1)COc1ccc(OCC(O)CNc2ccc(Br)cc2)cc1 (stereo not given),nt,nt,nt,i,nt,nt
SMILES,PLAP act,Ecoli tolC,PostGolgi ctrl,HePTP inh,E coli WT exp,PostGolgi yeast
C=C(C)CNC(=S)Nc1ccccn1,nt,nt,nt,103.0,nt,nt
O=C(c1ccc(F)cc1)N1CCN(C(=O)c2cccs2)CC1,nt,nt,nt,i,nt,nt
c1ccc2sc(-c3ccc(NCc4ccc5c(c4)OCO5)cc3)nc2c1,nt,nt,nt,i,nt,nt
CC(C)Cn1nc(NC(=O)C(C)(C)C)c2cc3ccccc3nc21,i,i,i,i,i,i
O=C(O)c1cn(C2CC2)c2cc(N3CCNCC3)c(F)cc2c1=O,nt,nt,nt,i,nt,nt
CN1CCN(C(c2cccnc2)c2ccc3cccnc3c2O)CC1 (stereo not given),2.5,i,i,i,i,i
CC(=O)C1=C(C)NC(SCC(=O)c2ccc(Cl)cc2Cl)=C(C#N)C1c1ccco1 (stereo not given),i,i,34,i,i,i
COc1cc(C(=O)Nc2nc3ccc4ccccc4c3s2)cc(OC)c1OC,nt,nt,nt,i,nt,nt
Cc1ccc(/C=C2\C(=O)NC(=S)N(c3ccc(Br)cc3C)C2=O)o1,nt,nt,nt,87.3,nt,nt
Cc1ccccc1CN(c1ccc(C(=O)Nc2ccccc2C(=O)N2CCCC2)cc1)S(C)(=O)=O,2,nt,i,nt,i,i
COc1ccc(N/C=C/C(=O)c2ccc(Cl)cc2)c(OC)c1,nt,nt,nt,i,nt,nt
CCCc1cc(-c2[nH]ncc2-c2ccc(C(=O)OCC)o2)c(O)cc1O,2.1,i,i,i,i,i
N#C/C(=N\Nc1ccccc1Cl)C(=O)c1ccccc1,i,nt,48,nt,i,i
CCS(=O)(=O)N1CCN(c2ccc([N+](=O)[O-])c(NC(C)c3ccccc3)c2)CC1 (stereo not given),i,nt,43.9,nt,i,i

# High-throughput results as filed in PubChem.
